Results taken from ChEMBL document CHEMBL1126036, “Quinolone antibacterial agents. Synthesis and structure-activity relationships of a series of amino acid prodrugs of racemic and chiral 7-(3-amino-1-pyrrolidinyl)quinolones. Highly soluble quinolone prodrugs with in vivo pseudomonas activity” (J Med Chem, 1992).

What was measured:
[1] = Solubility (in 0.1 N HCl); assay type: physicochemical; details: read-out: S
In short: (§1)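 Solubility was measured either from HPLC peak areas at equilibrium or by a conventional weight-per-volume method. All solutions were held for 24 h before measurement.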

[2] = Solubility (at pH 4); assay type: physicochemical; details: buffer, read-out: S; in short: as §1
[3] = Solubility (at pH 7.4); assay type: physicochemical; details: buffer, read-out: S; in short: as §1
Escherichia coli [4] = assay: In vitro antibacterial activity against gram negative Escherichia coli Vogel.; assay type: functional
Enterococcus faecalis = assay: In vitro antibacterial activity against gram positive Enterococcus faecalis MGH-2.; assay type: functional
[5] = biological target: DNA gyrase (Escherichia coli) (UniProt P0AES6+P0AES4); assay: In vitro concentration inhibiting DNA gyrase induced cleavage in Escherichia coli H560.; assay type: functional
In short: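 DNA gyrase test run as described in earlier work. The value is the drug concentration (µg/mL) needed to cause DNA cleavage.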

Enterobacter cloacae = assay: In vitro antibacterial activity against gram negative Enterobacter cloacae MA 2646.; assay type: functional
Klebsiella pneumoniae = assay: In vitro antibacterial activity against gram negative Klebsiella pneumoniae MGH-2.; assay type: functional
Escherichia coli [6] = assay: In vivo potency against acute systemic infection in mouse caused by Escherichia coli Vogel on oral administration by gavage.; assay type: functional; details: read-out: PD50
In short: (§2)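 Acute systemic mouse infection. A single oral dose was given by gavage at the time of challenge. Potency is reported as the median protective dose (PD50, mg/kg), determined by earlier published methods.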

Streptococcus pneumoniae [7] = assay: In vivo potency against acute systemic infection in mouse caused by Streptococcus pneumoniae SV-1 on oral administration by gavage.; assay type: functional; details: read-out: PD50; in short: as §2
Streptococcus pneumoniae [8] = assay: In vivo potency against acute systemic infection in mouse caused by Streptococcus pneumoniae SV-1 on subcutaneous injection.; assay type: functional; details: sc, read-out: PD50
In short: (§3)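 Acute systemic mouse infection. A single subcutaneous dose was injected at the time of challenge. Potency is reported as the median protective dose (PD50, mg/kg), determined by earlier published methods.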

Escherichia coli [9] = assay: In vivo potency against acute systemic infection in mouse caused by Escherichia coli vogel on subcutaneous injection.; assay type: functional; details: sc, read-out: PD50; in short: as §3
Pseudomonas aeruginosa = assay: In vitro antibacterial activity against gram negative Pseudomonas aeruginosa UI-18.; assay type: functional
Providencia rettgeri = assay: In vitro antibacterial activity against gram negative Providencia rettgeri M-1771.; assay type: functional
Staphylococcus aureus [10] = assay: In vitro antibacterial activity against gram positive Staphylococcus aureus H-228.; assay type: functional
Streptococcus pyogenes = assay: In vitro antibacterial activity against gram positive Streptococcus pyogenes C-203.; assay type: functional
Staphylococcus aureus [11] = assay: In vitro antibacterial activity against gram positive Staphylococcus aureus UC76.; assay type: functional
Streptococcus pneumoniae [12] = assay: In vitro antibacterial activity against gram positive Streptococcus pneumoniae SV-1.; assay type: functional
[13] = Aqueous solubility; assay type: physicochemical; details: water (aqueous); read-out: S; in short: as §1

| SMILES | solubility [1] [mg/mL] | solubility [2] [mg/mL] | solubility [3] [mg/mL] | MIC (Escherichia coli [4]) [µg/mL] | MIC (Enterococcus faecalis) [µg/mL] | Cleavage [5] [µg/mL] | MIC (Enterobacter cloacae) [µg/mL] | MIC (Klebsiella pneumoniae) [µg/mL] | ED50 (Escherichia coli [6]) [mg/kg] | ED50 (Streptococcus pneumoniae [7]) [mg/kg] | ED50 (Streptococcus pneumoniae [8]) [mg/kg] | ED50 (Escherichia coli [9]) [mg/kg] | MIC (Pseudomonas aeruginosa) [µg/mL] | MIC (Providencia rettgeri) [µg/mL] | MIC (Staphylococcus aureus [10]) [µg/mL] | MIC (Streptococcus pyogenes) [µg/mL] | MIC (Staphylococcus aureus [11]) [µg/mL] | MIC (Streptococcus pneumoniae [12]) [µg/mL] | solubility [13] [mg/mL] |
| --- | --- | --- | --- | --- | --- | --- | --- | --- | --- | --- | --- | --- | --- | --- | --- | --- | --- | --- | --- |
| Cl.N[C@@H](Cc1ccccc1)C(=O)NC1CCN(c2cc3c(cc2F)c(=O)c(C(=O)O)cn3C2CC2)C1.O (stereo partly drawn) | 9.2 | 66 | 0.3 | 0.8 | 0.4 | 25 | 0.8 | 3.1 | 5 | > 50 | 5 | 1 | 6.3 | 3.1 | 0.8 | 0.4 | 0.2 | 0.4 | 44 |
| C[C@H](N)C(=O)N[C@@H]1CCN(c2c(F)cc3c(=O)c(C(=O)O)cn(C4CC4)c3c2F)C1.Cl.O | 6 | 30 | 0.07 | 0.4 | 0.8 | 2.5 | 0.2 | 0.8 | 1 | 25 | 19 | 0.6 | 3.1 | 0.8 | 0.8 | 0.4 | 0.2 | 0.4 | 29 |
| Cl.N[C@@H](Cc1ccccc1)C(=O)NC1CCN(c2c(F)cc3c(=O)c(C(=O)O)cn(C4CC4)c3c2F)C1.O (stereo partly drawn) | 7.2 | 21 |  | 0.8 | 25 | 7.5 | 1.6 | 1.6 | 5 |  |  | 1 | 25 | 3.1 | 3.1 | > 25 | 1.6 | > 25 | 31 |
| Cl.N[C@@H]1CCN(c2c(F)cc3c(=O)c(C(=O)O)cn(C4CC4)c3c2F)C1.O |  |  |  | 0.013 | 0.05 | 0.5 | 0.006 | 0.013 | 0.9 | 14 | 9 | 0.2 | 0.1 | 0.025 | 0.05 | 0.05 | 0.006 | 0.025 | 11 |
| C[C@@H](N)C(=O)NC1CCN(c2cc3c(cc2F)c(=O)c(C(=O)O)cn3C2CC2)C1.Cl.O (stereo partly drawn) | > 100 | > 100 | 0.24 | 0.8 | 0.2 | 1 | 0.8 | 0.8 | > 100 | > 100 | 3.1 | 4.1 | 1.6 | 1.6 | 0.4 | 0.013 | 0.05 | 0.025 | > 100 |
| C[C@@H](N)C(=O)NC1CCN(c2c(F)cc3c(=O)c(C(=O)O)cn(C4CC4)c3c2F)C1.Cl.O (stereo partly drawn) | 3.6 | 19.4 |  | 0.2 | 0.025 | 2.5 | 0.4 | 0.4 | 31 | > 100 | 1 | 2 | 1.6 | 0.8 | 0.05 | 0.006 | 0.006 | 0.013 | 42 |
| Cl.NCC(=O)NC1CCN(c2cc3c(cc2F)c(=O)c(C(=O)O)cn3C2CC2)C1.O (stereo not drawn) | > 100 | > 100 | 0.22 | 0.4 | 1.6 | 2.5 | 0.4 | 0.8 | 6.3 | > 100 | 18 | 1.1 | 1.6 | 1.6 | 3.1 | 0.1 | 0.4 | 0.4 | > 100 |
| Cl.NCCCC[C@H](N)C(=O)NC1CCN(c2cc3c(cc2F)c(=O)c(C(=O)O)cn3C2CC2)C1.O (stereo partly drawn) | 69 | > 100 | 0.11 | 12.5 | > 25 |  | 12.5 | 12.5 | 10 | > 100 | 12 | 1 | 25 | 25 | 25 | 12.5 | 3.1 | 25 | 93 |
| Cl.NCC(=O)NC1CCN(c2nc3c(cc2F)c(=O)c(C(=O)O)cn3C2CC2)C1.O (stereo not drawn) | 67 | > 200 |  | 0.2 | 0.8 | 2.5 | 0.4 | 0.4 |  | 37 | 10 |  | 3.1 | 0.8 | 1.6 | 0.1 | 0.4 | 0.8 | > 200 |
| Cl.NCC(=O)NC1CCN(c2c(F)cc3c(=O)c(C(=O)O)cn(C4CC4)c3c2F)C1.O (stereo not drawn) | 4.6 | 20 |  | 0.2 | 0.4 | 5 | 0.2 | 0.4 | 1 | 29 | 16 | 0.4 | 1.6 | 0.4 | 0.4 | 0.2 | 0.1 | 0.4 | 33 |
| Cl.NCCCC[C@H](N)C(=O)NC1CCN(c2c(F)cc3c(=O)c(C(=O)O)cn(C4CC4)c3c2F)C1.O (stereo partly drawn) |  |  |  | 6.3 | 6.3 |  | 3.1 | 12.5 |  |  |  |  | 12.5 | 12.5 | 0.4 | 6.3 | 0.2 | 6.3 |  |
